Laboratory results: ChEMBL document CHEMBL1157237, “Methanolysis products of disorazole A1” (J Nat Prod, 2006)

Tests used:
Assay type in all cases: functional, cell-based
A549 = experiment: Antiproliferative activity against human A549 cells after 72 hrs by celltitre assay; settings: A549, 72 h
Procedure, shortened: (§1)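 Cells grown in RPMI 1640 with 10% FBS at 37 °C under 5% CO2, seeded in duplicate at about 5000 cells/well and left 24 h. Compounds then added as 10-fold serial dilutions for 72 h. Viability read by CellTiter-Glo luminescence. IC50 taken as the concentration giving 50% inhibition of cell growth.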

MCF7 = experiment: Antiproliferative activity against human MCF7 cells after 72 hrs by celltitre assay; settings: MCF7, 72 h; procedure, shortened: as §1
CCRF-CEM [1] = experiment: Antiproliferative activity against human multidrug-resistant P-glycoprotein expressing CCRF-CEM/PTX cells after 72 hrs by celltitre assay
Procedure, shortened: (§2)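 Cultured in RPMI 1640 with 5% FBS at 37 °C and 5% CO2. Seeded in duplicate at about 5000 cells/well and incubated 24 h before 10-fold serial compound dilutions were added for 72 h. Viability measured by CellTiter-Glo luminescence. IC50 = concentration inhibiting growth by 50%.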

CCRF-CEM [2] = experiment: Antiproliferative activity against human CCRF-CEM cells after 72 hrs by celltitre assay; procedure, shortened: as §2
[3] = Antiproliferative activity against human multidrug-resistant P-glycoprotein expressing NCI/ADR cells after 72 hrs by celltitre assay; settings: NCI/ADR-RES; procedure, shortened: as §1

Structure (SMILES)	IC50 (A549) [pM]	IC50 (MCF7) [pM]	IC50 (CCRF-CEM [1]) [pM]	IC50 (CCRF-CEM [2]) [pM]	IC50 [3] [pM]
C/C=C/[C@H](O)C(C)(C)[C@@H]1C\C=C/C=C\C=C\[C@H](OC)Cc2nc(co2)C(=O)O[C@H](C(C)(C)[C@@H](O)/C=C/C)C/C=C\[C@@H](O)C(OC)/C=C/C=C\c2nc(co2)C(=O)O1 (stereo not given in full)	250	240	240	110	2800
C/C=C/[C@H](O)C(C)(C)[C@@H]1C\C=C/C=C\C=C\[C@H](OC)Cc2nc(co2)C(=O)O[C@H](C(C)(C)[C@@H](O)/C=C/C)C/C=C\[C@H]2O[C@H]2/C=C/C=C\c2nc(co2)C(=O)O1 [DISORAZOLE A1]	310	250	66	70	520
C/C=C/[C@H](O)C(C)(C)[C@@H]1C\C=C/C=C\C=C\[C@H](OC)Cc2nc(co2)C(=O)O[C@H](C(C)(C)[C@@H](O)/C=C/C)C/C=C\[C@@H](O)/C=C/C(OC)/C=C\c2nc(co2)C(=O)O1 (stereo not given in full)	730	620	1300	330	28000
